Assay outcomes (PubChem)
TRPC4 act: activators of mouse TRPC4 channel, primary screen, Fluo4 calcium, HEK293 TRPC4beta/mu-opioid cells; B-score at 10 µM; actives 0.49% (n = 310,000); Fluo4 calcium fluorescence; stronger effect = higher value; Short transient receptor potential channel 4 (Mus musculus), Q9QUQ5;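 active means B-score above 5 SD of library B-scores, and initial fluorescence ratio not above library mean plus 5 SD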;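 further: positive B-score marks a calcium rise read as TRPC4 activation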
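Assay system: HEK293 stable line with TRPC4beta plus mu-opioid receptor; schedule: 45 min room-temperature Fluo4 loading, 110 s read; technique: kinetic Fluo4 calcium fluorescence; evaluation: integrated baseline-normalised fluorescence ratio, converted to per-well B score; controls: buffer (low) and maximal DAMGO (high)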
TRPC4 block: inhibitors of mouse TRPC4 channel, primary screen, Fluo4 calcium, HEK293 TRPC4beta/mu-opioid cells; Short transient receptor potential channel 4 (Mus musculus), Q9QUQ5; DAMGO-evoked Fluo4 calcium flux; stronger effect = lower value; B-score at 10 µM; actives 0.39% (n = 300,000); AID 2247, 2010;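 active means B-score over 3 SD under the library average, no early fluorescence shift, positive overall ratio signal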
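Test system – stable TRPC4beta/mu-opioid receptor HEK293 cells · Probe or stimulus – DAMGO, a submaximal dose followed by a maximal one · Dosing – one concentration per compound · Signal – Fluo4 calcium fluorescence by kinetic imaging, 5 s 1 Hz baseline · Evaluation – per-well B score of integrated baseline-normalized Fluo4 ratio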
TRPC6 inh: mouse TRPC6 channel inhibitors, primary screen, cell-based, HEK293, membrane potential dye; Short transient receptor potential channel 6 (Mus musculus), Q61143; AID 2553, 2010; ACh-evoked depolarization; stronger effect = lower value; actives 1.1% (n = 310,000); B-score at 10 µM;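 active means B-score under library mean minus 3 SD, initial fluorescence not abnormally high, positive integrated signal ratio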;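 further: B-score derived from integrated fluorescence ratio over the kinetic read; more negative B-score means stronger inhibition of depolarization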
Target sequence (Q61143 whole entry, looked up): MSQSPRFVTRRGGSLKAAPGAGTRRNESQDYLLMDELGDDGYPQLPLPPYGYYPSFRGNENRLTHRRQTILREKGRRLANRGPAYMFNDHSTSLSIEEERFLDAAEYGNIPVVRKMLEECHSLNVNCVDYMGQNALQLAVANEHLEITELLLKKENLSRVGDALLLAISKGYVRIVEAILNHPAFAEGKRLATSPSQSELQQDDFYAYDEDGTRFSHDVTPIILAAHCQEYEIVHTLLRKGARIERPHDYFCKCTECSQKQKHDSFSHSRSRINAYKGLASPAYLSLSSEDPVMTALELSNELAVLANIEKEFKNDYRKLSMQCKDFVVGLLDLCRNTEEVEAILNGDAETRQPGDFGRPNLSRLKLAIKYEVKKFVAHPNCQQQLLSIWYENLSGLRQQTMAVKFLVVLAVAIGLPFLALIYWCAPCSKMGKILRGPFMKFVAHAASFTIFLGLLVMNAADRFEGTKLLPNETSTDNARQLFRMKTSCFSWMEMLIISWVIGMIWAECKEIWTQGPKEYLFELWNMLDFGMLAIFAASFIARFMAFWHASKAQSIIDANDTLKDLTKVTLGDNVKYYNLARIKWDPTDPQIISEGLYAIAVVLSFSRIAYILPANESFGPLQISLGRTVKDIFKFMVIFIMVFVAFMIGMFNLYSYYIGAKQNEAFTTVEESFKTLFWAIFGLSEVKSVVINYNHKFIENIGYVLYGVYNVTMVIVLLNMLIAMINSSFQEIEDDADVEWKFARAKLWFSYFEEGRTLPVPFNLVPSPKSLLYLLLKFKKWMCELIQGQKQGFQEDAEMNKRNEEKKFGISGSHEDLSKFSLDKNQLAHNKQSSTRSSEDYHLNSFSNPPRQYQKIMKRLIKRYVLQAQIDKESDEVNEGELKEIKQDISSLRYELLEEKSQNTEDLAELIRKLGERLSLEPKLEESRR
TRPC4 potent: positive allosteric modulators of TRPC4, primary screen, cell-based, mouse TRPC4beta, HEK293 mu-opioid, Fluo-4 calcium. Short transient receptor potential channel 4 (Mus musculus), Q9QUQ5. DAMGO EC20, Fluo-4 Ca2+ flux; stronger effect = higher value. B-score at 10 µM. actives 0.42% (n = 310,000). AID 2227, 2009;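 active means B-score of calcium response area above 5 SD of library B-scores, with initial fluorescence ratio within 5 SD of library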;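 further: B-score of integrated fluorescence ratio over time as area under calcium response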
TRPC6 activator: mouse TRPC6 channel activators, primary screen, cell-based, HEK293, membrane potential dye. HEK293-TRPC6 membrane potential dye fluorescence; stronger effect = higher value. Short transient receptor potential channel 6 (Mus musculus), Q61143. AID 2550, 2010. actives 0.13% (n = 310,000). B-score at 10 µM;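 active means B-score of the integrated fluorescence ratio above library mean plus 3 SD, and starting fluorescence ratio within library mean plus 5 SD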;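 further: higher score means more depolarization so channel activation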
TRPC4 spec 2: mouse TRPC4 off-target activity of TRPC6 inhibitors, second screen; shares compounds with TRPC6 inh; HEK293 TRPC4/MOR, membrane potential dye fluorescence; channel activated by saturating DAMGO dose; inhibition, % at 10 µM; actives 42% (n = 920); AID 2776;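 active means compounds whose fluorescence signal differed from control wells by over 3 SD, either direction, in both duplicate plates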
TRPC4 spec: mouse TRPC4 modulation by TRPC6 hits, confirmation, selectivity assay for TRPC6 inhibitor project, cell-based, HEK293 TRPC4/mu-opioid, membrane potential dye; actives 61% (n = 920); membrane potential fluorescence; shares compounds with TRPC6 inh; AID 2777, 2010; activity change, negative = inhibition, % at 10 µM;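 active means rise or fall in signal beyond 3 SD of buffer-only wells in both replicate plates, either sign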;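 further: integrated kinetic ratio of fluorescence range over baseline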
HEK293 MPD ctr 2-1: nonspecific membrane potential effects, parental HEK293, confirmation, counter-screen for TRPC6 inhibitor project, cell-based, second counter screen; shares compounds with TRPC6 inh; parental HEK293 membrane potential dye fluorescence; maximal acetylcholine challenge after compound addition; signal change vs control, % at 10 µM; actives 31% (n = 920);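 active means membrane potential signal moving either way by over 3 SD of the maximum-effect control, in both duplicate plates, meaning non-specific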
HEK293 MPD ctr-1: membrane potential modulation in parental HEK293, confirmation, counter-screen for TRPC6 inhibitor project, cell-based; shares compounds with TRPC6 inh; parental HEK293 membrane potential dye fluorescence; membrane potential signal change, % at 10 µM; actives 60% (n = 920);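 active means membrane potential signal shifting up or down by more than 3 SD of buffer-only wells, on both duplicate plates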
HEK293 MPD ctr-2: parental HEK293 membrane potential modulation, confirmation, counter-screen for TRPC6 modulator project, cell-based; membrane potential dye fluorescence; shares compounds with TRPC6 inh; membrane potential signal change, % at 10 µM; actives 51% (n = 2,400);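 active means membrane potential signal moves up or down beyond 5 SD from buffer-only wells, on both duplicate plates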
HEK293 MPD ctr 2-2: second counter-screen for TRPC6 modulators: effect in parental HEK293 cells | actives 14% (n = 2,400) | inhibition, % at 10 µM | membrane potential dye fluorescence; after compound, maximal acetylcholine stimulation | shares compounds with TRPC6 inh;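 active means membrane potential signal drops by more than 5 SD from the mean control signal, in both duplicate plates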;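 further: plate controls were acetylcholine ECmax control wells for no effect and buffer only wells for full effect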
TRPC4/MOR mod: TRPC4 modulation by TRPC6 hit compounds, confirmation, selectivity assay for TRPC6 modulator project, cell-based, HEK293 TRPC4/mu-opioid, membrane potential dye, mouse | membrane potential fluorescence | percent change from control (negative = decrease, positive = increase), % at 10 µM | shares compounds with TRPC6 inh | actives 69% (n = 2,400);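 active means membrane potential signal moved up or down beyond 5 SD of buffer control wells, in both duplicate plates, actives on both sides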;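 further: plate controls were assay buffer wells for no effect and DAMGO maximal-effect wells for full effect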
TRPC4/MOR inh 2: mouse TRPC4 off-target activity of TRPC6 modulators, second screen | HEK293 TRPC4/mu-opioid, membrane potential dye fluorescence; stimulated with maximal-effect DAMGO | shares compounds with TRPC6 inh | actives 55% (n = 2,400) | inhibition, % at 10 µM;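 active means drop in membrane potential signal beyond 5 SD of the control wells in both duplicate plates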;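 further: TRPC4 counter screen for TRPC6 hits run under conditions tuned for TRPC6 not TRPC4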
TRPC6 block conf: mouse TRPC6 channel inhibitors, confirmation, HEK293 cells, membrane potential dye, duplicate | shares compounds with TRPC6 inh | ACh-evoked depolarization | actives 43% (n = 3,300) | AID 488960, 2010 | inhibition, % at 10 µM;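 active means fluorescence ratio falls more than 5 SD below the full-stimulation control mean, in both duplicate runs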;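 further: integrated fluorescence ratio of peak minus minimum over baseline after agonist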
TRPC6 act conf: mouse TRPC6 channel activators, confirmation, HEK293 cells, membrane potential dye, duplicate; shares compounds with TRPC6 inh; HEK293-TRPC6 membrane potential dye fluorescence, FDSS; activation, % at 10 µM; actives 11% (n = 2,800);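 active means ratio signal rise beyond 5 SD above unstimulated control wells' mean, seen in both duplicate runs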;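 further: plate controls were buffer EC0 wells for no effect and acetylcholine ECmax response for full effect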
* hit, by the source's call; i = inactive; . = no result given. Sampled rows, rich in hits. Any-hit rate of the full collection: about 2.3%.

SMILES	TRPC4 act	TRPC4 block	TRPC6 inh	TRPC4 potent	TRPC6 activator	HEK293 MPD ctr-2	HEK293 MPD ctr 2-2	TRPC4/MOR mod	TRPC4/MOR inh 2	TRPC6 block conf	TRPC6 act conf	others
CCCCCCOC(=O)C(C#N)c1nc2ccccc2nc1N1CCN(CC)CC1 (stereo not drawn)	i	i	-5.3*	i	i	i	i	-29%*	70%*	i	i
CC1CCCC(NC(=O)CCNC(=O)c2ccccc2Cl)C1C (stereo not drawn)	i	i	i	i	i	.	.	.	.	.	.
Cc1ccn2c(=O)c(C(=O)NCCCN3CCCC3=O)c(O)nc2c1	i	i	-5.5*	i	i	-316%*	i	-45%*	i	i	i
COc1ccc(-n2c(CN3CCC(C(N)=O)CC3)nc3ccc([N+](=O)[O-])cc3c2=O)c(OC)c1	i	i	i	i	i	.	.	.	.	.	.
COc1ccc(S(=O)(=O)NCc2cccnc2)cc1C	i	i	i	i	i	.	.	.	.	.	.
CCN(CC)CCOc1ccc(/C(=C(\Cl)c2ccccc2)c2ccccc2)cc1	i	i	i	i	i	.	.	.	.	.	.
CCCNC(=O)Cn1c(=O)/c(=C\c2ccc(-c3cccc([N+](=O)[O-])c3)o2)s/c1=C\C(=O)C(C)(C)C	i	i	i	i	i	.	.	.	.	.	.
CN(C)CCNc1nc2sc3c(c2c(=O)n1-c1ccc(F)cc1)CCCCC3	i	i	-5.8*	i	i	i	i	i	50%*	i	i
O=[N+]([O-])c1cnn(-c2nc(-c3cccs3)cc(C(F)(F)F)n2)c1	i	i	i	i	i	.	.	.	.	.	.
Cc1ccc(S(=O)(=O)Nc2nc3ccc(S(C)(=O)=O)cc3s2)cc1	i	i	i	i	i	.	.	.	.	.	.
O=C(COc1ccc(Br)cc1CNC1CCCCC1)NCCc1ccccc1	i	i	-5.1*	i	i	212%*	i	41%*	62%*	i	.
COc1cc(/C=C2/CC/C(=C/c3ccc(O)c(OC)c3)C2=O)ccc1O	43*	i	i	i	14*	451%*	149%*	100%*	i	i	97%*
CN(CC(=O)Nc1cccc(F)c1)C(=O)CNS(=O)(=O)c1ccc(N(C)C)c([N+](=O)[O-])c1	i	i	i	i	i	.	.	.	.	.	.
OCCNCc1ccc(OCc2ccc(Cl)cc2Cl)cc1	i	i	-6.7*	i	i	.	.	.	.	i	.	TRPC4 spec 2=68%*;TRPC4 spec=8.3%*;HEK293 MPD ctr 2-1=283%*;HEK293 MPD ctr-1=11%*
CC(=O)c1cccc(Nc2cc(C)nc3c(C)cccc23)c1	i	i	-5.4*	i	i	-122%*	57%*	-26%*	52%*	52%*	i
CCN(Cc1ccncc1)C(=O)C(CO)c1ccccc1 (stereo not drawn)	i	i	-5.7*	i	i	i	66%*	i	i	82%*	i
CCC(C)NC(=O)C(CCSC)NC(=O)c1ccccc1 (stereo not drawn)	i	i	i	i	i	.	.	.	.	.	.
O=C(CSc1c2c(nc3ccc(Cl)cc13)CCCC2)NCCCN1CCOCC1	i	i	-11*	i	i	.	.	.	.	i	i	TRPC4 spec 2=i;TRPC4 spec=i;HEK293 MPD ctr 2-1=34%*;HEK293 MPD ctr-1=i
CCOc1ccc(S(=O)(=O)N2CCN=C2c2ccccc2)c(C)c1C	i	i	i	i	i	.	.	.	.	.	.
CC(C)Oc1cccc(C(=O)NC(=S)Nc2ccc(N3CCN(C)CC3)cc2)c1	i	i	-6.3*	16*	i	i	i	i	62%*	42%*	i
CC/C(=N\NC(=O)C1CCCC1)c1ccc(Br)cc1	i	i	i	i	i	.	.	.	.	.	.
O=C(CC1C(=O)NCCN1CCCc1ccccc1)NCCc1ccccc1Cl (stereo not drawn)	i	i	i	i	i	.	.	.	.	.	.
Cc1cc(OCCN2CCC(Cc3ccccc3)CC2)ccc1[N+](=O)[O-]	i	i	-8.2*	i	i	.	.	.	.	i	i	TRPC4 spec 2=54%*;TRPC4 spec=i;HEK293 MPD ctr 2-1=i;HEK293 MPD ctr-1=i
CC(=O)c1c(C)nc(-c2ccc(Cl)cc2)nc1NC(=O)C(C)C	i	i	-6*	i	i	i	106%*	18%*	i	72%*	.
CCCCN(CC)Cc1c(O)ccc2c3c(c(=O)oc12)CCC3	i	i	i	i	i	.	.	.	.	.	.
